Measured values reported in ChEMBL document CHEMBL4251752, “Integrated Strategy for Lead Optimization Based on Fragment Growing: The Diversity-Oriented-Target-Focused-Synthesis Approach” (J Med Chem, 2018).

The molecules below were run against T1, Bromodomain-containing protein 4 (Homo sapiens, UniProt O60885) (assay: Binding affinity to TEV cleavage site-fused-His-tagged BRD4(BD1) (unknown origin) by isothermal-titration calorimetry).
Method in brief: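 BRD4(BD1) with His-tag cleaved by TEV, DTT removed, dialysed into 10 mM HEPES pH 7.5, 150 mM NaCl; compounds diluted in the final dialysate. Reverse titration (protein in syringe, ligand in cell), 13 injections at 15 or 25 °C, in triplicate. Data fitted to a one-site model for KD and ΔH; ΔG and TΔS derived from these.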

Q: With `CCn1cnc2c1c(=O)[nH]c(=O)n2Cc1ccc(CNS(=O)(=O)c2cnn(-c3ccccc3)c2)cc1` as the molecule, how does the Kd read?
A: 410 nM

Q: With `CCn1cnc2c1c(=O)[nH]c(=O)n2Cc1ccc(CNS(=O)(=O)c2ccc(OC)cc2)cc1` as the molecule, how does the Kd read?
A: 540 nM

Q: For `CCn1cnc2c1c(=O)[nH]c(=O)n2Cc1ccc(CNS(=O)(=O)c2ccc(OCc3ccccc3)cc2)cc1`, which Kd is on record?
A: 590 nM

Q: `CCn1cnc2c1c(=O)[nH]c(=O)n2Cc1ccc(CNS(=O)(=O)c2ccc3c(c2)CCC(=O)N3)cc1` was tested. Which Kd did it give?
A: 310 nM

Q: Which Kd does the source give for `CCn1cnc2c1c(=O)[nH]c(=O)n2Cc1ccc(CNS(=O)(=O)c2ccc(C)cc2)cc1` here?
A: 770 nM

Q: Which Kd does the source give for `CCn1cnc2c1c(=O)[nH]c(=O)n2Cc1ccc(CNS(=O)(=O)c2ccc3c(c2)n(C)c(=O)n3C)cc1` here?
A: 860 nM

Q: Which Kd does the source give for `CCn1cnc2c1c(=O)[nH]c(=O)n2Cc1ccc(CNS(=O)(=O)c2ccc(Oc3ccccc3)cc2)cc1` here?
A: 360 nM

Q: How did the Kd turn out when `CCn1cnc2c1c(=O)[nH]c(=O)n2Cc1ccc(CNS(=O)(=O)c2cccc(-c3ccccc3)c2)cc1` was run?
A: 890 nM

Q: For `CCn1cnc2c1c(=O)[nH]c(=O)n2Cc1ccc(CNS(=O)(=O)c2ccc3c(c2)CCCC(=O)N3)cc1`, which Kd is on record?
A: 190 nM

Each molecule was assayed against T1, Bromodomain-containing protein 4 (assay: Inhibition of TEV cleavage site-fused-GST tagged BRD4(BD1) (unknown origin) using SGRGK(Ac)CGK(Ac)-GLGK(Ac)GGAK(Ac)RHRKVG-peptide after 3 hrs by HTRF assay).
Method in brief: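 GST-BRD4(BD1) purified on glutathione resin and by size exclusion; tetra-acetylated H4 peptide as ligand. Buffer 50 mM HEPES pH 7.5, 400 mM KF, 0.1% BSA, 0.5% DMSO final; 3 h at room temperature.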

Q: How did the IC50 turn out when `CCn1cnc2c1c(=O)[nH]c(=O)n2Cc1ccc(CNS(=O)(=O)c2cc(-c3ccno3)ccc2C)cc1` was run?
A: 1260 nM

Q: How did the IC50 turn out when `CCn1cnc2c1c(=O)[nH]c(=O)n2Cc1ccc(CNS(=O)(=O)c2cnn(-c3ccccc3)c2)cc1` was run?
A: 501 nM

Q: With `CCn1cnc2c1c(=O)[nH]c(=O)n2Cc1ccc(CNS(=O)(=O)CCN2CCOCC2)cc1` as the molecule, how does the IC50 read?
A: 5010 nM

Q: For `CCn1cnc2c1c(=O)[nH]c(=O)n2Cc1ccc(CNS(=O)(=O)c2ccc(OC)cc2)cc1`, which IC50 is on record?
A: 794 nM

Q: How did the IC50 turn out when `CCn1cnc2c1c(=O)[nH]c(=O)n2Cc1ccc(CN)cc1` was run?
A: 25100 nM

Q: For `CCn1cnc2c1c(=O)[nH]c(=O)n2Cc1ccc(CNS(=O)(=O)c2ccc(OCc3ccccc3)cc2)cc1`, which IC50 is on record?
A: 631 nM

Q: With `CCn1cnc2c1c(=O)[nH]c(=O)n2Cc1ccc(CNS(=O)(=O)c2ccc3c(c2)CCC(=O)N3)cc1` as the molecule, how does the IC50 read?
A: 398 nM

Q: With `CCn1cnc2c1c(=O)[nH]c(=O)n2Cc1ccc(CNS(=O)(=O)c2ccc(C)cc2)cc1` as the molecule, how does the IC50 read?
A: 631 nM

Q: Which IC50 does the source give for `CCn1cnc2c1c(=O)[nH]c(=O)n2Cc1ccc(CNS(=O)(=O)CCc2ccccc2)cc1` here?
A: 1580 nM

Q: With `CCn1cnc2c1c(=O)[nH]c(=O)n2Cc1ccc(CNS(=O)(=O)c2ccc3c(c2)n(C)c(=O)n3C)cc1` as the molecule, how does the IC50 read?
A: 794 nM

Q: How did the IC50 turn out when `CCn1cnc2c1c(=O)[nH]c(=O)n2Cc1ccc(CNS(=O)(=O)c2ccc(Oc3ccccc3)cc2)cc1` was run?
A: 316 nM

Q: Which IC50 does the source give for `CCn1cnc2c1c(=O)[nH]c(=O)n2Cc1ccc(CNS(=O)(=O)c2cccc(-c3ccccc3)c2)cc1` here?
A: 501 nM

Q: For `CCn1cnc2c1c(=O)[nH]c(=O)n2Cc1ccc(CNS(=O)(=O)c2ccc(-c3ccccc3)cc2)cc1`, which IC50 is on record?
A: 398 nM

Q: How did the IC50 turn out when `CCn1cnc2c1c(=O)[nH]c(=O)n2Cc1ccc(CNS(=O)(=O)c2ccc3oncc3c2)cc1` was run?
A: 2000 nM

The molecules below were run against T1, Bromodomain-containing protein 4 (assay: Binding affinity to TEV cleavage site-fused-His-tagged BRD4(BD1) (unknown origin) assessed as change in melting temperature at 10 uM by RT-PCR based thermal shift assay).
Method in brief: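 His-tag removed by TEV cleavage before use; protein 2 μM final, compound 10 μM final (0.1% or 0.5% DMSO), thermal shift dye 1:1000, in 10 mM HEPES pH 7.5, 500 mM NaCl. After 1 min equilibration at 25 °C, heated 25–70 °C in 0.5 °C steps (25 s each); Tm from fluorescence melt curves, run in triplicate; ΔTm reported.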

Q: For `CCn1cnc2c1c(=O)[nH]c(=O)n2Cc1ccc(CNS(=O)(=O)c2cnn(-c3ccccc3)c2)cc1`, which ΔTm is on record?
A: 3.38 °C

Q: For `CCn1cnc2c1c(=O)[nH]c(=O)n2Cc1ccc(CNS(=O)(=O)c2ccc(OC)cc2)cc1`, which ΔTm is on record?
A: 2.63 °C

Q: Which ΔTm does the source give for `CCn1cnc2c1c(=O)[nH]c(=O)n2Cc1ccc(CNS(=O)(=O)c2ccc(OCc3ccccc3)cc2)cc1` here?
A: 3.5 °C

Q: With `CCn1cnc2c1c(=O)[nH]c(=O)n2Cc1ccc(CNS(=O)(=O)c2ccc3c(c2)CCC(=O)N3)cc1` as the molecule, how does the ΔTm read?
A: 3 °C

Q: `CCn1cnc2c1c(=O)[nH]c(=O)n2Cc1ccc(CNS(=O)(=O)c2ccc(C)cc2)cc1` was tested. Which ΔTm did it give?
A: 3 °C

Q: Which ΔTm does the source give for `CCn1cnc2c1c(=O)[nH]c(=O)n2Cc1ccc(CNS(=O)(=O)c2ccc3c(c2)n(C)c(=O)n3C)cc1` here?
A: 2.13 °C

Q: With `CCn1cnc2c1c(=O)[nH]c(=O)n2Cc1ccc(CNS(=O)(=O)c2ccc(Oc3ccccc3)cc2)cc1` as the molecule, how does the ΔTm read?
A: 3.13 °C

Q: For `CCn1cnc2c1c(=O)[nH]c(=O)n2Cc1ccc(CNS(=O)(=O)c2cccc(-c3ccccc3)c2)cc1`, which ΔTm is on record?
A: 3.25 °C

Q: `CCn1cnc2c1c(=O)[nH]c(=O)n2Cc1ccc(CNS(=O)(=O)c2ccc(-c3ccccc3)cc2)cc1` was tested. Which ΔTm did it give?
A: 1.5 °C

Q: `CCn1cnc2c1c(=O)[nH]c(=O)n2Cc1ccc(CNS(=O)(=O)c2ccc3c(c2)CCCC(=O)N3)cc1` was tested. Which ΔTm did it give?
A: 3.88 °C
